Assay results as given in ChEMBL document CHEMBL1137668, “Activities of several classes of acyclic nucleoside phosphonates against camelpox virus replication in different cell culture models” (Antimicrob Agents Chemother, 2007).
Activity calls are given as the source filed them. No cut-off for these calls is given here.

Assays:
Camelpox virus [1] = assay: Antiviral activity against Camelpox virus CML1 infected in human PHK raft culture assessed as inhibition of virus-induced cytopathic effect at 9 uM after 7 days postinfection; format: functional, organism-based
Camelpox virus [2] = assay: Antiviral activity against Camelpox virus CML1 infected in HEL299 cells assessed as complete inhibition of viral replication at 0.4 uM after 6 days postinfection by virus yield reduction assay; format: functional, organism-based; details: HEL 299
[3] = Cytotoxicity against HEL299 cells after 4 days by Z1 Coulter counting analysis; format: cell-based, HEL 299; details: human, hel 299, 96 h
In short: (§1)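 Cell growth inhibition: HEL cells were seeded at 3.5 × 10³ per well and PHKs at 5 × 10³ per well. Serial dilutions were added in duplicate after 1 day (HEL) or 3 days (PHK). After 4 days with compound, cells were trypsinized and counted with a Coulter counter (8 μm lower limit). CC50 is the concentration reducing growth by 50%, mean ± SD of at least two experiments.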

Camelpox virus [4] = assay: Antiviral activity against Camelpox virus CML1 infected in human PHK assessed as reduction in viral titer after 6 days postinfection by virus yield reduction assay; format: functional
Camelpox virus [5] = assay: Antiviral activity against Camelpox virus CML1 infected in human PHK assessed as complete inhibition of viral replication at 4 uM after 6 days postinfection by virus yield reduction assay; format: functional, organism-based
[6] = Selectivity index, ratio of CC50 for HEL299 cells to EC50 for Camelpox virus CML1 infected in HEL299 cells; format: toxicity, cell-based, HEL 299; details: human, hel 299
[7] = Cytotoxicity against differentiated epithelium of human PHK raft culture at 38 uM after 4 days by Z1 Coulter counting analysis; details: 96 h
Camelpox virus [8] = assay: Antiviral activity against Camelpox virus CML1 infected in human PHK raft culture assessed as inhibition of viral replication at 38 uM after 7 days postinfection by virus yield reduction assay; format: functional, organism-based
Camelpox virus [9] = assay: Antiviral activity against Camelpox virus CML14 infected in HEL299 cells assessed as reduction in viral titer after 6 days postinfection by virus yield reduction assay; format: functional; details: HEL 299
[10] = Selectivity index, ratio of CC50 for HEL299 cells to EC50 for Camelpox virus CML14 infected in HEL299 cells; format: toxicity, cell-based, HEL 299; details: human, hel 299
[11] = Cytotoxicity against human PHK after 4 days by Z1 Coulter counting analysis; details: 96 h; in short: as §1
Camelpox virus [12] = assay: Antiviral activity against Camelpox virus CML14 infected in human PHK assessed as reduction in viral titer after 6 days postinfection by virus yield reduction assay; format: functional
Camelpox virus [13] = assay: Antiviral activity against Camelpox virus CML14 infected in human PHK assessed as complete inhibition of viral replication at 4 uM after 6 days postinfection by virus yield reduction assay; format: functional, organism-based
Camelpox virus [14] = assay: Antiviral activity against Camelpox virus CML14 infected in HEL299 cells assessed as complete inhibition of viral replication at 0.4 uM after 6 days postinfection by virus yield reduction assay; format: functional, organism-based; details: HEL 299

With `CCCCCCCCCCCCCCCCOCCO[PH]1(O)CO[C@@H](Cn2c(N)ncnc2=O)CO1` the Activity (Camelpox virus [1]) was “inactive”, the Activity (Camelpox virus [2]) was “Active” and the CC50 [3] was 79 µM. For the same molecule, the Activity (Camelpox virus [4]) was “Dose-dependent effect”, the Activity (Camelpox virus [5]) was “Active” and the “Ratio CC50/IC50” value [6] was 10. For the same molecule, the Activity [7] was “Toxic”, the Activity (Camelpox virus [8]) was “Active” and the Activity (Camelpox virus [9]) was “Dose-dependent effect”. For the same molecule, the “Ratio CC50/IC50” value [10] was 12, the CC50 [11] was 54 µM and the Activity (Camelpox virus [12]) was “Dose-dependent effect”. For the same molecule, the Activity (Camelpox virus [13]) was “Active” and the Activity (Camelpox virus [14]) was “Active”.
